Each structure is given as a SMILES string. The source made the active and inactive calls.

Six molecules from ChEMBL document CHEMBL3352780, “Discovery of Sulfonamidebenzamides as Selective Apoptotic CHOP Pathway Activators of the Unfolded Protein Response” (ACS Med Chem Lett, 2014) can be followed below.

Data set [1] has as its system MEF. Kind of data set: Antiproliferative activity against wild-type MEF cells after 16 hrs by luminescence assay. The format is functional, cell-based. The settings on record: Mus musculus. Summed up: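 Wild-type murine embryonic fibroblasts, run alongside a Chop-knockout MEF line, exposed to compound in dose-response for 16 h. Proliferation read by ATP-based luminescence. EC50 reported in μM ± SEM.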

Data set [2] concerns MEF. Briefly: Antiproliferative activity against CHOP-knock out MEF cells after 16 hrs by luminescence assay. The format is functional, cell-based. The settings on record: Mus musculus. Put shortly:
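Wildtype and Chop-knockout murine embryonic fibroblasts given test agent in dose-response for 16 h. Proliferation read by an ATP-based luminescent assay. Chop-null cells tested up to 20 μM; four independent experiments, triplicate samples.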

Data set [3] can be described thus: Stability in human plasma assessed as compound remaining after 180 mins by LC/MS/MS method. The format is ADME, cell-free. The settings on record: read-out: Stability.
Data set [4] concerns UMSCC23. Kind of data set: Induction of CHOP mRNA expression in human UM-SCC-23 cells at 20 uM after 6 hrs by qRT-PCR analysis. The format is functional, cell-based. Put shortly: (§1)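 UMSCC23 cells treated in dose-response for 6 h, then lysed. UPR and CHOP target gene transcripts measured by qRT-PCR, with tunicamycin as ER-stress positive control.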
In general terms: Quantitative PCR measures a nucleic acid by following its amplification.

Data set [5] is described as follows: Antiproliferative activity against human UM-SCC-23 cells after 24 hrs. The format is functional, UMSCC23. Summed up:
(§2)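 Oral squamous cell carcinoma panel cells treated with increasing concentrations of test agent for 24 h in dose-response proliferation assays.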

Data set [6] is described as follows: Antiproliferative activity against human HN30 cells after 24 hrs. The format is functional. Summed up:
as §2

Data set [7] has as its system HN6. Kind of data set: Antiproliferative activity against human HN6 cells after 24 hrs. The format is functional, cell-based. Summed up: as §2
Data set [8] concerns Liver microsome. Briefly: Metabolic stability in human liver microsomes after 60 mins by LC/MS/MS method. The format is ADME. The settings on record: 1 h.
Data set [9] in a line: Cytotoxicity against human Fa2N-4 cells assessed as cell viability after 24 hrs by luminescence assay. The format is cell-based. The settings on record: fa2n-4, 24 h.
Data set [10] has as its system UMSCC23. Kind of data set: Induction of ERCC1 mRNA expression in human UM-SCC-23 cells at 0.04 to 20 uM after 6 hrs by qRT-PCR analysis. The format is functional, cell-based. Put shortly: as §1
Data set [11] relates to UMSCC23. Kind of data set: Induction of CHOP mRNA expression in human UM-SCC-23 cells at 0.04 to 20 uM after 6 hrs by qRT-PCR analysis. The format is functional, cell-based. Put shortly: as §1
Data set [12] concerns Liver. Briefly: Metabolic stability in mouse liver microsomes after 60 mins by LC/MS/MS method. The format is ADME. The settings on record: 1 h. Background: Microsomes from liver hold many membrane-bound enzymes, among them those of drug oxidation.
The test system of data set [13] is Plasma. Briefly: Plasma protein binding in human plasma after 4 hrs by LC/MS/MS method. The format is ADME, cell-free.
Data set [14] can be described thus: Plasma protein binding in mouse plasma after 4 hrs by LC/MS/MS method. The settings on record: read-out: PPB (converted). The format is ADME, cell-free.
The nature of data set [15]: Tmax in CD-1 mouse at 30 mg/kg, ip. The format is ADME, organism-based. The arrangement: dose 30 mg/kg, route intraperitoneal. The settings on record: in vivo. Put shortly:
(§3)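 Male CD-1 mice, single IP dose of 30 mg/kg, 3 mice per group. Plasma concentrations determined at 7 intervals over 8 h.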

Data set [16] concerns UMSCC23. Kind of data set: Induction of XBP1 mRNA expression in human UM-SCC-23 cells at 20 uM after 6 hrs by qRT-PCR analysis. The format is functional, cell-based. Summed up:
as §1

Data set [17] in a line: Permeability of the compound at pH 5 to 7.4 by PAMPA. The format is ADME. Put shortly:
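PAMPA model of passive transcellular permeability, donor compartment at pH 5.0, 6.2 and 7.4. Compound concentration in the compartments determined by UV spectroscopy.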
On the technique in general: The PAMPA barrier holds no transporters, so it reflects passive diffusion.

The target of data set [18] is Sodium-dependent dopamine transporter (Homo sapiens) (UniProt Q01959). Briefly: Displacement of [125I] RTI-55 from human recombinant DAT expressed in CHOK1 cells after 3 hrs. The format is cell-based. The settings on record: CHO-K1, concentration not given here. Summed up:
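Profiled at 10 μM within a 67-target panel of GPCRs, nuclear receptors, transporters and ion channels. Significant inhibition defined as >50% at a single target.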

In data set [19] the test system is UMSCC23. Kind of data set: Induction of GADD34 mRNA expression in human UM-SCC-23 cells at 0.04 to 20 uM after 6 hrs by qRT-PCR analysis. The format is functional, cell-based. Summed up: as §1
Data set [20] can be described thus: Cmax in CD-1 mouse at 30 mg/kg, ip. The format is ADME, organism-based. The arrangement: dose 30 mg/kg, route intraperitoneal. The settings on record: in vivo. Put shortly:
as §3

The nature of data set [21]: Aqueous solubility of the compound in PBS buffer by UV-spectrophotometry. The format is physicochemical. Summed up:
(§4)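 Solubility measured in PBS and pION buffer across a biologically relevant pH range.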

The nature of data set [22]: Antiproliferative activity against human HN12 cells after 24 hrs. The format is functional. Summed up:
as §2

Data set [23] relates to UMSCC23. Kind of data set: Induction of XBP1 mRNA expression in human UM-SCC-23 cells at 0.04 to 20 uM after 6 hrs by qRT-PCR analysis. The format is functional, cell-based. Put shortly:
as §1

The subject of data set [24] is H460/T800. Briefly: Antiproliferative activity against human H460/T800 cells after 24 hrs. The format is functional, cell-based.
In data set [25] the test system is Plasma. Kind of data set: Stability in mouse plasma assessed as compound remaining after 180 mins by LC/MS/MS method. The format is ADME, cell-free. The settings on record: 3 h.
The nature of data set [26]: Aqueous solubility of the compound in pION buffer by UV-spectrophotometry. The format is physicochemical. Summed up:
as §4

Data set [27] deals with A253. Kind of data set: Antiproliferative activity against human A253 cells after 24 hrs. The format is functional, cell-based. Put shortly: as §2

Sequence of Sodium-dependent dopamine transporter (Homo sapiens) (Q01959 whole entry): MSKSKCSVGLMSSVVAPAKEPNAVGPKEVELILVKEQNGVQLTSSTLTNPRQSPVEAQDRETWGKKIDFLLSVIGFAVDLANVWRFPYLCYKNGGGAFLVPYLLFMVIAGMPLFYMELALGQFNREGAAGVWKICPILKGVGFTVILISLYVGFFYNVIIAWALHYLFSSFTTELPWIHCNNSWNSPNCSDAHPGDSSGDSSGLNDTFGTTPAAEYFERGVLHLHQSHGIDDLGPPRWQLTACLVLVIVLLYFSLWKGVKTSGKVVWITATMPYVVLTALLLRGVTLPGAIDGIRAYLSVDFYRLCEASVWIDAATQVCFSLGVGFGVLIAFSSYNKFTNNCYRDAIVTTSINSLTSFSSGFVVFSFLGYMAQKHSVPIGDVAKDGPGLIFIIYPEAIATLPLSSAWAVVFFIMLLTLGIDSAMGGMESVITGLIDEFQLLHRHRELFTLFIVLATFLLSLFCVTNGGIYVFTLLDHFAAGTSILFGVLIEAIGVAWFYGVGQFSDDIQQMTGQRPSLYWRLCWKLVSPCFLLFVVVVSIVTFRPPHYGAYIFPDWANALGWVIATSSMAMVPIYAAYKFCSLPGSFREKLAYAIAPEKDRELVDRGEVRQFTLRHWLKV

By EC50 is commonly meant the concentration at which the effect is half-maximal. A high value points to weaker potency. Regarding `O=C(Nc1ccc(S(=O)(=O)N2CCCCC2)cc1)c1ccc([N+](=O)[O-])o1`, the EC50 in [1] is 7.8 µM; in data set [2], more than 20 µM.

In the case of `CC(C)(C)C1CCN(S(=O)(=O)c2ccc(NC(=O)c3ccc([N+](=O)[O-])o3)cc2)CC1`, the results for the EC50 in [1] and in [2] were 1.4 µM and 2.1 µM, respectively.

Regarding `O=C(Nc1ccc(S(=O)(=O)N2CCC(F)CC2)cc1)c1ccc([N+](=O)[O-])o1`, the values for the EC50 in data set [1] and in [2] were 17.5 µM and more than 20 µM, respectively.

As for `CC1(C)CCN(S(=O)(=O)c2ccc(NC(=O)c3ccc([N+](=O)[O-])o3)cc2)CC1`, the values for the EC50 in data set [1] and in data set [2] were 3 µM and 9.2 µM, respectively.

As usually defined, the Tmax is the time from dosing to the highest level. One may read the inhibition as the share of the control response that was lost under treatment. Usually Cmax stands for the maximum level reached in the sampled fluid or tissue. Regarding `O=C(Nc1ccc(S(=O)(=O)N2CCC(Cl)CC2)cc1)c1ccc([N+](=O)[O-])o1`, in [3], the remaining at 3 h was found to be 86%. The outcome in data set [4], in [7], in data set [10], in data set [16], in [24] and in data set [27] was inactive. Further, the EC50 in [1] was 4.8 µM; in [2], more than 20 µM. The Activity in [5] amounted to 7.3 µM; in data set [6] it was 9 µM; in [9], 11 µM; in [22], 7.2 µM. Also, the Stability entry in [8] was “Unstable”; in [12] it was “Unstable”; in data set [25], 52%. For the same molecule, the outcome in data set [11], in data set [19] and in data set [23] was Active. The molecule further had a PPB in data set [13] of more than 99%. Also, the fraction unbound at 4 h in data set [14] is 0.16. For the same molecule, in data set [15], the Tmax stood at 10.2 min. In addition, the permeability result in data set [17] is given as “permeable”. The inhibition in data set [18] came out at 68%. This molecule came in with a Cmax in data set [20] of 0.14 µM. Further, the solubility result in data set [21] and in data set [26] was “soluble” in each case.

Turning to `CC1CCN(S(=O)(=O)c2ccc(NC(=O)c3ccc([N+](=O)[O-])o3)cc2)CC1`, the EC50 in data set [1] was determined as 4.6 µM; in data set [2], 16.3 µM.
